This is an account of results in ChEMBL document CHEMBL3085668, “α- and β-hydrazino acid-based pseudopeptides inhibit the chymotrypsin-like activity of the eukaryotic 20S proteasome” (Eur J Med Chem, 2013).

Each structure is given as a SMILES string. Calls of active or inactive are those of the source. The calls are words filed in the database; no cut-off is given here.

Assay [1] in a line: (§1) Inhibition of chymotrypsin like activity of rabbit 20S proteasome using Suc-LLVY-AMC as substrate after 45 mins. More on the design: species or system Oryctolagus cuniculus. The essentials: (§2)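 Rabbit 20S proteasome (0.3 nM final) incubated with Suc-LLVY-AMC ([…] final) at 37 °C for 45 min in pH 7.5 buffer of 20 mM Tris, 1 mM DTT, 10% glycerol. Chymotrypsin-like activity was followed as substrate hydrolysis (AMC release), with and without test compound. Inhibition was taken relative to the no-compound control.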

The species entered for assay [2] is Oryctolagus cuniculus. Put plainly: Inhibition of chymotrypsin like activity of rabbit 20S proteasome using Suc-LLVY-AMC as substrate at 100 uM after 45 mins relative to control. In a few lines: as §2
Assay [3] is filed under the species Oryctolagus cuniculus. The assay is described as §1. In a few lines:
as §2

`COC(=O)[C@H](Cc1ccccc1)NC(=O)CNNC(=O)C(CCCCNC(=O)OCc1ccccc1)NC(=O)Cc1cccc(Oc2ccccc2)c1` (some centres undefined) returned an IC50 in assay [1] of 1.1 µM.
In assay [1], `COC(=O)[C@H](Cc1ccccc1)NC(=O)CC(NNC(=O)[C@H](CCCCN)NC(=O)Cc1cccc(Oc2ccccc2)c1)C(F)(F)F` (single isomer, unassigned; diastereomer 2) displayed a concentration for half-maximal inhibition (IC50) of 5.9 µM.
On the same count and under the same terms, the value for `COC(=O)[C@H](Cc1ccccc1)NC(=O)CCNNC(=O)[C@H](CCCCNC(=O)OCc1ccccc1)NC(=O)Cc1cc(OC)ccc1OC` was 3.6 µM.
`COC(=O)[C@H](Cc1ccccc1)NC(=O)CC(NNC(=O)[C@H](CC(N)=O)NC(=O)OC(C)(C)C)C(F)(F)F` (some centres undefined) showed an inhibition in the assay listed under Oryctolagus cuniculus [2] of 30%.
In assay [1], `COC(=O)[C@H](Cc1ccccc1)NC(=O)CNNC(=O)C(CCCCN)NC(=O)Cc1cccc(Oc2ccccc2)c1` (some centres undefined) came in with an IC50 of 0.7 µM.
`COC(=O)C(Cc1ccccc1)NC(=O)CCNNC(=O)C(CCCCNC(=O)OCc1ccccc1)NC(=O)Cc1cccc(Oc2ccccc2)c1` (centres undefined): in assay [1], the 50% inhibitory concentration (IC50) is 2.8 µM.
Consider `COc1ccc(OC)c(CC(=O)N[C@@H](CCCCNC(=O)OCc2ccccc2)C(=O)NNC(CC(=O)NCc2cc(OC)c(OC)c(OC)c2)C(F)(F)F)c1` (some centres undefined), for which, in the assay listed under Oryctolagus cuniculus [3], the inhibition result is “inactive”.
As to `COc1ccc(C[C@H](NC(=O)Cc2cccc(Oc3ccccc3)c2)C(=O)NNC(=O)CC(NNC(=O)OC(C)(C)C)C(F)(F)F)cc1OC` (some centres undefined), in the assay filed under Oryctolagus cuniculus [3], the inhibition result was “inactive”.
For `COc1cc(CNC(=O)CCNNC(=O)[C@H](CCCCNC(=O)OC(C)(C)C)NC(=O)OCC2c3ccccc3-c3ccccc32)cc(OC)c1OC`, the IC50 in assay [1] is 6 µM.
As to `COC(=O)[C@H](Cc1ccccc1)NC(=O)CC(NNC(=O)Cc1cc(OC)ccc1OC)C(F)(F)F` (some centres undefined), the inhibition entry in the assay listed under Oryctolagus cuniculus [3] is “inactive”.
`COC(=O)[C@H](Cc1ccccc1)NC(=O)CC(NNC(=O)[C@H](CCCCN)NC(=O)Cc1cc(OC)ccc1OC)C(F)(F)F` (some centres undefined) had an IC50 in assay [1] of 5.9 µM.
For `COC(=O)C(Cc1ccccc1)NC(=O)CCNNC(=O)C(CCCCN)NC(=O)Cc1cccc(Oc2ccccc2)c1` (centres undefined), it took 1.4 µM to reach half-maximal inhibition in assay [1] (IC50).
Still for that read-out and setting: to `COc1ccc(OC)c(CC(=O)NC(CCCCNC(=O)OC(C)(C)C)C(=O)NNCCC(=O)NCc2cc(OC)c(OC)c(OC)c2)c1` (centres undefined) belongs 31.4 µM.
In the assay listed under Oryctolagus cuniculus [2], `COC(=O)[C@H](Cc1ccccc1)NC(=O)CC(NNC(=O)[C@H](CCCCNC(=O)OCc1ccccc1)NC(=O)Cc1cc(OC)ccc1OC)C(F)(F)F` (some centres undefined) yielded an inhibition of 30%.
In the case of `COc1ccc(C[C@H](NC(=O)OCC2c3ccccc3-c3ccccc32)C(=O)NNC(=O)CC(NNC(=O)OC(C)(C)C)C(F)(F)F)cc1OC` (some centres undefined), in the assay filed under Oryctolagus cuniculus [3], the inhibition entry was “inactive”.
On the same count and under the same terms, the value for `COc1cc(CNC(=O)CC(NNC(=O)[C@H](CC(N)=O)NC(=O)OC(C)(C)C)C(F)(F)F)cc(OC)c1OC` (some centres undefined) was “inactive”.
Take `COC(=O)C(Cc1ccccc1)NC(=O)CCNNC(=O)C(N)CCCCNC(=O)OCc1ccccc1` (centres undefined): the IC50 in assay [1] was determined as 18.2 µM.
Still for that read-out and setting: to `COc1cc(CNC(=O)CC(NNC(=O)[C@@H](N)CCCCNC(=O)OCc2ccccc2)C(F)(F)F)cc(OC)c1OC` (some centres undefined) belongs 10.1 µM; to `COC(=O)[C@H](Cc1ccccc1)NC(=O)CNNC(=O)C(CCCCNC(=O)OCc1ccccc1)NC(=O)OC(C)(C)C` (some centres undefined), 11.8 µM; to `COC(=O)[C@H](Cc1ccccc1)NC(=O)CNNC(=O)C(CCCCN)NC(=O)Cc1cc(OC)ccc1OC` (some centres undefined), 1 µM.
The same measure, in the same setting: to `COc1cc(CNC(=O)CCNNC(=O)C(CCCCN)NC(=O)Cc2cccc(Oc3ccccc3)c2)cc(OC)c1OC` (centres undefined) belongs 3.3 µM; to `COC(=O)[C@H](Cc1ccccc1)NC(=O)CCNNC(=O)[C@H](CCCCN)NC(=O)Cc1cc(OC)ccc1OC`, 8.8 µM; to `COC(=O)[C@H](Cc1ccccc1)NC(=O)CC(NNC(=O)[C@H](CCCCN)NC(=O)Cc1cccc(Oc2ccccc2)c1)C(F)(F)F` (single isomer, unassigned; diastereomer 1), 8.4 µM.
As for `COc1cc(CNC(=O)CC(NNC(=O)[C@H](CCCCNC(=O)OCc2ccccc2)NC(=O)OC(C)(C)C)C(F)(F)F)cc(OC)c1OC` (some centres undefined), the inhibition in the assay filed under Oryctolagus cuniculus [2] was 35%.
In the case of `COc1ccc(OC)c(CC(=O)NC(CCCCN)C(=O)NNCCC(=O)NCc2cc(OC)c(OC)c(OC)c2)c1` (centres undefined), the midpoint of inhibition in assay [1], the IC50, lay at 11.8 µM.
As to `COc1ccc(C[C@H](NC(=O)OCC2c3ccccc3-c3ccccc32)C(=O)NNC(=O)CC(NNC(=O)OCc2ccccc2)C(F)(F)F)cc1OC` (some centres undefined), the fold change (FC) in the assay filed under Oryctolagus cuniculus [2] worked out at 3.6.
Regarding `COC(=O)[C@H](Cc1ccccc1)NC(=O)CNNC(=O)C(CCCCNC(=O)OCc1ccccc1)NC(=O)Cc1cc(OC)ccc1OC` (some centres undefined), the IC50 in assay [1] amounted to 7.1 µM.
For the compound `COc1ccc(C[C@H](N)C(=O)NNC(=O)CC(NNC(=O)OCc2ccccc2)C(F)(F)F)cc1OC` (some centres undefined), the inhibition result in the assay filed under Oryctolagus cuniculus [3] is “inactive”.
Turning to `COC(=O)C(Cc1ccccc1)NC(=O)CCNNC(=O)C(CCCCNC(=O)OCc1ccccc1)NC(=O)OC(C)(C)C` (centres undefined), in assay [1], inhibition was half-maximal at 48.5 µM (IC50).
Consider `COC(=O)[C@H](Cc1ccccc1)NC(=O)CC(NNC(=O)[C@H](CC(N)=O)NC(=O)Cc1cc(OC)ccc1OC)C(F)(F)F` (some centres undefined), for which the inhibition entry in the assay listed under Oryctolagus cuniculus [3] is “inactive”.
`COc1cc(CNC(=O)CCNNC(=O)C(CCCCNC(=O)OC(C)(C)C)NC(=O)Cc2cccc(Oc3ccccc3)c2)cc(OC)c1OC` (centres undefined) registered a half-maximal inhibitory concentration (IC50) in assay [1] of 4.7 µM.
`COc1ccc(C[C@H](NC(=O)Cc2cccc(Oc3ccccc3)c2)C(=O)NNC(=O)CC(NNC(=O)OCc2ccccc2)C(F)(F)F)cc1OC` (some centres undefined): the inhibition entry in the assay filed under Oryctolagus cuniculus [3] is “inactive”.
In the case of `COc1ccc(OC)c(CC(=O)N[C@@H](CCCCN)C(=O)NNC(CC(=O)NCc2cc(OC)c(OC)c(OC)c2)C(F)(F)F)c1` (some centres undefined), 97 µM corresponded to half-maximal inhibition in assay [1] (IC50).
Still for that read-out and setting: the value for `COc1cc(CNC(=O)CC(NNC(=O)[C@H](CCCCN)NC(=O)Cc2cccc(Oc3ccccc3)c2)C(F)(F)F)cc(OC)c1OC` (some centres undefined) was 6.2 µM.

In general, IC50 refers to the concentration that gives 50% inhibition. Low readings indicate greater potency in that assay, high ones weaker potency in that assay. Usually inhibition stands for the percentage by which the read-out fell short of the control.
